Active and inactive are the calls of the source. No cut-off for these calls is given here.
Key:
[1] = tested on: Mus musculus; assay: Anticonvulsant activity in albino CF-1 mouse assessed as protection against maximal electroshock-induced seizures at 300 mg/kg, ip after 0.5 hrs; format: functional, organism-based; parameters: dose 300 mg/kg
Procedure, shortened: (§1)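 Male CF-1 mice (18–25 g), i.p. in 0.5% methyl cellulose at 30, 100 and 300 mg/kg; MES: 60 Hz, 50 mA, 0.2 s through tetracaine-primed corneal electrodes; protection = abolished hind limb tonic extension. Value given as minimum dose active in half or more of mice.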

[2] = tested on: Mus musculus; assay: Anticonvulsant activity in albino CF-1 mouse assessed as protection against maximal electroshock-induced seizures at 300 mg/kg, ip after 2 hrs; format: functional, organism-based; parameters: dose 300 mg/kg; procedure, shortened: as §1
[3] = tested on: Mus musculus; assay: Anticonvulsant activity in albino CF-1 mouse assessed as protection against maximal electroshock-induced seizures at 300 mg/kg, ip after 4 hrs; format: functional, organism-based; parameters: dose 300 mg/kg; procedure, shortened: as §1
[4] = tested on: Mus musculus; assay: Anticonvulsant activity in albino CF-1 mouse assessed as protection against subcutaneous metrazol-induced seizures at 300 mg/kg, ip after 4 hrs; format: functional, organism-based; parameters: dose 300 mg/kg
Procedure, shortened: (§2)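 Male CF-1 mice, i.p. at 30, 100, 300 mg/kg in 0.5% methyl cellulose; metrazol dose convulsing 97% of animals injected s.c. in midline neck fold, mice isolated and watched 30 min; protected if no 3–5 s clonic spasm episode of limbs, jaws or vibrissae.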

[5] = tested on: Mus musculus; assay: Anticonvulsant activity in ip dosed albino CF-1 mouse assessed as dose required to protect against subcutaneous metrazol-induced seizures after 0.5 hrs; format: functional
Procedure, shortened: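 Male albino CF-1 mice (18-25 g) received i.p. compound suspended in 0.5% methyl cellulose at 30, 100 and 300 mg/kg. Metrazol at a dose convulsing 97% of animals was given s.c. in the midline neck fold, and mice were observed 30 min in isolation. A clonic spasm of about 3-5 s was the end point. The value is the minimum dose protecting half or more of the mice.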

[6] = tested on: Mus musculus; assay: Neurotoxicity in albino CF-1 mouse assessed as motor impairment at 300 mg/kg, ip after 0.5 hrs by rotarod test; format: toxicity, organism-based; parameters: dose 300 mg/kg, route intraperitoneal; conditions: in vivo
Procedure, shortened: (§3)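 Minimal motor impairment in male CF-1 mice by rotorod after i.p. dosing; toxic if animal falls off rotating rod 3 times within 1 min. Screen doses 30, 100, 300 mg/kg; quantitative TD50 (95% confidence interval) determined at time of peak effect.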

[7] = tested on: Mus musculus; assay: Neurotoxicity in albino CF-1 mouse assessed as motor impairment at 300 mg/kg, ip after 4 hrs by rotarod test; format: toxicity, organism-based; parameters: dose 300 mg/kg, route intraperitoneal; conditions: in vivo; procedure, shortened: as §3
[8] = tested on: Mus musculus; assay: Anticonvulsant activity in ip dosed albino CF-1 mouse assessed as dose required to protect against maximal electroshock-induced seizures after 0.5 hrs; format: functional; procedure, shortened: as §1
[9] = tested on: Mus musculus; assay: Anticonvulsant activity in ip dosed albino CF-1 mouse assessed as dose required to protect against maximal electroshock-induced seizures after 2 hrs; format: functional; procedure, shortened: as §1
[10] = tested on: Mus musculus; assay: Anticonvulsant activity in ip dosed albino CF-1 mouse assessed as dose required to protect against maximal electroshock-induced seizures after 4 hrs; format: functional; procedure, shortened: as §1
[11] = tested on: Mus musculus; assay: Anticonvulsant activity in albino CF-1 mouse assessed as protection against subcutaneous metrazol-induced seizures at 300 mg/kg, ip after 0.5 hrs; format: functional, organism-based; parameters: dose 300 mg/kg; procedure, shortened: as §2
[12] = tested on: Mus musculus; assay: Neurotoxicity in ip dosed albino CF-1 mouse assessed as dose required to cause motor impairment after 0.5 hrs by rotarod test; format: toxicity, organism-based; conditions: in vivo; procedure, shortened: as §3
[13] = tested on: Mus musculus; assay: Neurotoxicity in ip dosed albino CF-1 mouse assessed as dose required to cause motor impairment after 4 hrs by rotarod test; format: toxicity, organism-based; conditions: in vivo; procedure, shortened: as §3

Compound	Activity [1]	Activity [2]	Activity [3]	Activity [4]	Activity [5] [mg/kg]	Activity [6]	Activity [7]	Activity [8] [mg/kg]	Activity [9] [mg/kg]	Activity [10] [mg/kg]	Activity [11]	Activity [12] [mg/kg]	Activity [13] [mg/kg]
CCCC(CCC)C(=O)[O-].[Na+] [VALPROATE SODIUM]	inactive	inactive	inactive	inactive	300	Non-toxic	Non-toxic						
O=C1NC(=O)C(c2ccccc2)(c2ccccc2)N1 [PHENYTOIN]				inactive				30	30	30	inactive	100	100

Source: ChEMBL document CHEMBL1667749, “Design & synthesis of N'-[substituted] pyridine-4-carbohydrazides as potential anticonvulsant agents” (Eur J Med Chem, 2011)
